≈ marks a conversion by molar mass, not a printed value. Calls of active or inactive are those of the source. No cut-off for these calls is given here.
Legend:
[1] = biological target: Serine/threonine-protein kinase mTOR (Homo sapiens, UniProt P42345); assay: Inhibition of C-terminal FLAG-tagged recombinant mTOR (1362 to 2549 residues) (unknown origin) using Biotin-Ahx-Lys-Lys-Ala-Asn-Gln-Val-Phe-Leu-Gly-Phe-Thr-Tyr-Val-Ala-Pro-Ser-Val-Leu-Glu-Ser-Val-Lys-Glu-NH2 as substrate after 90 mins by AlphaScreen assay
[2] = biological target: Serine/threonine-protein kinase ATR (Homo sapiens, UniProt Q13535); assay: Inhibition of ATR in human HT-29 cells assessed as reduction in Chk1 phosphorylation at Ser-345 residue after 60 mins in presence of 4-nitroquinoline-1-oxide by Hoechst 33258 staining based plate reader analysis; assay type: cell-based
[3] = biological target: T1, Phosphatidylinositol 4,5-bisphosphate 3-kinase catalytic subunit alpha isoform (Homo sapiens, UniProt P42336); assay: Inhibition of human recombinant PI3Kalpha using PIP2/ATP as substrate incubated for 20 mins followed by substrate addition by Kinase Glo reagent based luminescence assay
[4] = biological target: T2, DNA-dependent protein kinase catalytic subunit (Homo sapiens, UniProt P78527); assay: Inhibition of DNAPK (unknown origin) using p53-based peptide substrate preincubated for 5 min prior to ATP addition
[5] = organism: Homo sapiens; assay: Selectivity ratio of IC50 for ATR in human HT-29 cells to IC50 for ATM in human HT-29 cells; assay type: cell-based
[6] = biological target: Phosphatidylinositol 4,5-bisphosphate 3-kinase catalytic subunit gamma isoform (Homo sapiens, UniProt P48736); assay: Inhibition of human recombinant PI3Kgamma using PIP2/ATP as substrate incubated for 20 mins followed by substrate addition by Kinase Glo reagent based luminescence assay
[7] = in vitro; conditions: human, hepatocytes
[8] = biological target: T3, Serine-protein kinase ATM (Homo sapiens, UniProt Q13315); assay: Inhibition of ATM phosphorylation at Ser-1981 residue in human HT-29 cells incubated for 1 hr followed by X-ray irradiation by Hoechst staining based fluorescence plate reader analysis; assay type: cell-based
[9] = in vitro; conditions: rat, hepatocytes
[10] = physchem; conditions: octanol/buffer, pH 7.4
[11] = biological target: T3, Serine-protein kinase ATM; assay: Inhibition of ATM (unknown origin) using p53 as substrate incubated for 30 mins followed by substrate addition measured after 2 hrs in presence of ATP by HTRF method
[12] = biological target: T4, Phosphatidylinositol 4,5-bisphosphate 3-kinase catalytic subunit beta isoform (Homo sapiens, UniProt P42338); assay: Inhibition of human recombinant PI3Kbeta using PIP2/ATP as substrate incubated for 20 mins followed by substrate addition by Kinase Glo reagent based luminescence assay
[13] = biological target: T1, Phosphatidylinositol 4,5-bisphosphate 3-kinase catalytic subunit alpha isoform; assay: Inhibition of PI3Kalpha in human BT474 cells assessed as reduction in AKT phosphorylation at Thr-308 residue; assay type: cell-based
[14] = Fraction unbound in rat plasma by equilibrium dialysis method; assay type: ADME, cell-free
[15] = Intrinsic clearance in mouse hepatocytes assessed per million cells; assay type: ADME, cell-based, Hepatocyte; conditions: read-out: CLH
Procedure, shortened: (§1)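 Intrinsic clearance measured in hepatocytes of each species, reported as µL/min/10⁶ cells.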

[16] = Clearance in dog at 1 mg/kg, iv or 2 mg/kg, po; assay type: ADME, organism-based, Canis lupus familiaris; conditions: in vivo
[17] = Oral bioavailability in dog at 2 mg/kg; assay type: ADME, organism-based, Canis lupus familiaris; conditions: in vivo
[18] = Cmax in nude mouse at 50 mg/kg, po; assay type: ADME, organism-based; set-up: dose 50 mg/kg, route oral; conditions: in vivo
Procedure, shortened: (§2)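 Nude mice, single oral dose of 50 mg/kg. Vehicle was either a propylene glycol aqueous solution or 10% DMSO:90% captisol solution.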

[19] = Apparent permeability from apical to basolateral side in human Caco2 cells; assay type: ADME, cell-based; conditions: Caco-2
[20] = biological target: Vascular endothelial growth factor receptor 2 (Homo sapiens, UniProt P35968); assay: Inhibition of KDR (unknown origin)
[21] = AUC (0 to 24 hrs) in nude mouse at 50 mg/kg, po; assay type: ADME, organism-based; set-up: dose 50 mg/kg, time < 24 hr, route oral; conditions: in vivo; procedure, shortened: as §2
[22] = Intrinsic clearance in dog hepatocytes assessed per million cells; assay type: ADME, cell-based, Canis lupus familiaris, Hepatocyte; conditions: read-out: CLH; procedure, shortened: as §1
[23] = Thermodynamic solubility of the compound in 0.1M aqueous phosphate buffer at pH 7.4 after 24 hrs by LC-UV analysis; assay type: physicochemical; conditions: read-out: Therm_solubility
Procedure, shortened: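 Solid samples equilibrated in 0.1 M aqueous phosphate buffer, pH 7.4, for 24 h at 25 °C.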

[24] = Volume of distribution at steady state in Han Wistar rat at 2 mg/kg, iv or 5 mg/kg, po; assay type: ADME, organism-based; conditions: in vivo, read-out: Vdss
[25] = biological target: T2, DNA-dependent protein kinase catalytic subunit; assay: Inhibition of DNAPK phosphorylation at Ser-2056 residue in human HT-29 cells; assay type: cell-based
[26] = biological target: T4, Phosphatidylinositol 4,5-bisphosphate 3-kinase catalytic subunit beta isoform; assay: Inhibition of PI3Kbeta (unknown origin) by cell based assay
[27] = biological target: Dual specificity protein kinase CLK4 (Homo sapiens) (UniProt Q9HAZ1); assay: Inhibition of recombinant human CLK4 at 1 uM
[28] = biological target: T5, Tyrosine-protein kinase Mer (Homo sapiens) (UniProt Q12866); assay: Inhibition of N-terminal GST-tagged recombinant human Mer (557 to 882 residues) expressed in baculovirus infected Sf21 cells using GGMEDIYFEFMGGKKK as substrate at 1 uM relative to control
T5 sequence (whole entry): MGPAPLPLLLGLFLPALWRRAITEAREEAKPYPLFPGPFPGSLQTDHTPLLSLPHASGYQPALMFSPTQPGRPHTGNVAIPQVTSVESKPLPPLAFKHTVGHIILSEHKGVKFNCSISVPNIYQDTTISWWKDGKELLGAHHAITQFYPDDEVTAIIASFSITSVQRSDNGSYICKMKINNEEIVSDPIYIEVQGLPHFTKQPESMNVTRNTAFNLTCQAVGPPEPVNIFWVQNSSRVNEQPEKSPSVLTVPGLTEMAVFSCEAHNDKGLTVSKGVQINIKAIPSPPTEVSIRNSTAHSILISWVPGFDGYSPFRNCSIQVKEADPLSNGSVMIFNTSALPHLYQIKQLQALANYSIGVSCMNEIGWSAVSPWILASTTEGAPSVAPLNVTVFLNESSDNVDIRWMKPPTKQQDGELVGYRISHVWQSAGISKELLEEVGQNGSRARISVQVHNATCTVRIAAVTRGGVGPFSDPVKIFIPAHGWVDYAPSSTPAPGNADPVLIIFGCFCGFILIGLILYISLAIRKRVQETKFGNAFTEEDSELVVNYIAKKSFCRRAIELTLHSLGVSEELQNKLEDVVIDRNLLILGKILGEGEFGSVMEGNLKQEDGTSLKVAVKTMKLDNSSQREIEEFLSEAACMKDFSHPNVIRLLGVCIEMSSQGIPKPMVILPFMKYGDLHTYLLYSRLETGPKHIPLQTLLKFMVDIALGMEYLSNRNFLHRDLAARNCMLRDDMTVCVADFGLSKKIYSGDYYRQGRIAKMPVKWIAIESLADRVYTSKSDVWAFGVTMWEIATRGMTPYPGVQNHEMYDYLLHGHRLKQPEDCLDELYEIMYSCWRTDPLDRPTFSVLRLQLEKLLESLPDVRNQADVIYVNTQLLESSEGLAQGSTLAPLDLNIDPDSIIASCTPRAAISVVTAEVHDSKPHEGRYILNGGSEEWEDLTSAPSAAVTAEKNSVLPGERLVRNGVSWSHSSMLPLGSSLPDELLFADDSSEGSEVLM

[29] = Volume of distribution at steady state in dog at 1 mg/kg, iv or 2 mg/kg, po; assay type: ADME, organism-based, Canis lupus familiaris; conditions: in vivo, read-out: Vdss
[30] = tested on: SW-620; assay: Antitumor activity against human SW620 cells xenografted in immunocompromised athymic Swiss nude mouse assessed as tumor growth inhibition at 50 mg/kg bid administered via oral gavage for 3 days a week for 3 weeks regime after 24 hrs of topoisomerase-1 inhibitor irinotecan administration; assay type: functional, organism-based
[31] = Fraction unbound in dog plasma by equilibrium dialysis method; assay type: ADME, cell-free, Canis lupus familiaris
[32] = Clearance in Han Wistar rat at 2 mg/kg, iv or 5 mg/kg, po; assay type: ADME, organism-based; conditions: in vivo
[33] = biological target: Glycogen synthase kinase-3 beta (Homo sapiens, UniProt P49841); assay: Inhibition of GSK3beta (unknown origin)
[34] = tested on: Mus musculus; assay: Time duration during which free plasma concentration stays above in-vitro ATM IC50 level in nude mouse at 50 mg/kg, po; assay type: ADME, organism-based; conditions: in vivo; procedure, shortened: as §2
[35] = Fraction unbound in mouse plasma by equilibrium dialysis method; assay type: ADME, cell-free
[36] = Intrinsic clearance in rat hepatocytes assessed per million cells; assay type: ADME, cell-based, Hepatocyte; conditions: read-out: CLH; procedure, shortened: as §1
[37] = biological target: Dual specificity protein kinase CLK1 (Homo sapiens) (UniProt P49759); assay: Inhibition of N-terminal His6-tagged recombinant human CLK1 (130-end residues) expressed in baculovirus infected Sf21 cells at 1 uM relative to control
[38] = Oral bioavailability in Han Wistar rat at 5 mg/kg; assay type: ADME, organism-based; conditions: in vivo
[39] = Fraction unbound in human plasma by equilibrium dialysis method; assay type: ADME, cell-free
[40] = Intrinsic clearance in human hepatocytes assessed per million cells; assay type: ADME, cell-based, Hepatocyte; conditions: read-out: CLH; procedure, shortened: as §1
[41] = Clearance in dog at 1.7 mg/kg, iv or 4.2 mg/kg, po; assay type: ADME, organism-based, Canis lupus familiaris; conditions: in vivo
[42] = Oral bioavailability in dog at 4.2 mg/kg; assay type: ADME, organism-based, Canis lupus familiaris; conditions: in vivo
[43] = Volume of distribution at steady state in dog at 1.7 mg/kg, iv or 4.2 mg/kg, po; assay type: ADME, organism-based, Canis lupus familiaris; conditions: in vivo, read-out: Vdss
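Throughout, for logD: determined by the shake flask method.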

T4 sequence (P42338 whole entry, canonical isoform): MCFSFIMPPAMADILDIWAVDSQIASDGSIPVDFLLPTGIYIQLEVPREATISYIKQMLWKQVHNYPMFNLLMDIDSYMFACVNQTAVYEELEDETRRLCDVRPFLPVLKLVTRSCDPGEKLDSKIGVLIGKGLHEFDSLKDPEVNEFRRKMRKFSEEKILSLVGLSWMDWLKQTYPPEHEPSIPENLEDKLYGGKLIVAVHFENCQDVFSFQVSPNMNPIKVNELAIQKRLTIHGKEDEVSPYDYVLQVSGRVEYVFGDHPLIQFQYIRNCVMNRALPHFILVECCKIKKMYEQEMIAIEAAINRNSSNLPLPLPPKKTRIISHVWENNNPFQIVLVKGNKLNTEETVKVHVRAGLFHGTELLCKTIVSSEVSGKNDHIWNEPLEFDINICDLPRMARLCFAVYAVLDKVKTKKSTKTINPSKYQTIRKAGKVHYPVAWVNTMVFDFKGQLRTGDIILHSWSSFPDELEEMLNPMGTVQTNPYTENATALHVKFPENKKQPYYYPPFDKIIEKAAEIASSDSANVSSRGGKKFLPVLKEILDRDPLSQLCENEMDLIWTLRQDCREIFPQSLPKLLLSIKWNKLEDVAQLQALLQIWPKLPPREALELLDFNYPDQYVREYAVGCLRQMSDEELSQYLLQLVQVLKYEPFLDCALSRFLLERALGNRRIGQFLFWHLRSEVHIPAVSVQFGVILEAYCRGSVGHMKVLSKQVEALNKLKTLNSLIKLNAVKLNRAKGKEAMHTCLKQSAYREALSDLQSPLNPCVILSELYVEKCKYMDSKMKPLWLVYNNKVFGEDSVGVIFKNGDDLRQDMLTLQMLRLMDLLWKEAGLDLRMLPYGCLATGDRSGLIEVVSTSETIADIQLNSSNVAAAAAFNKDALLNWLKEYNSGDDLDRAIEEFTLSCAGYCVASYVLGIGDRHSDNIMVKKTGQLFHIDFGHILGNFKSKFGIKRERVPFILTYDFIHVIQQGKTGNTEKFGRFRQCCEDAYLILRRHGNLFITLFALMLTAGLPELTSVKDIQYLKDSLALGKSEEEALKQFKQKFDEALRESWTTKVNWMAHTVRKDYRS
T1 sequence (P42336 whole entry, canonical isoform): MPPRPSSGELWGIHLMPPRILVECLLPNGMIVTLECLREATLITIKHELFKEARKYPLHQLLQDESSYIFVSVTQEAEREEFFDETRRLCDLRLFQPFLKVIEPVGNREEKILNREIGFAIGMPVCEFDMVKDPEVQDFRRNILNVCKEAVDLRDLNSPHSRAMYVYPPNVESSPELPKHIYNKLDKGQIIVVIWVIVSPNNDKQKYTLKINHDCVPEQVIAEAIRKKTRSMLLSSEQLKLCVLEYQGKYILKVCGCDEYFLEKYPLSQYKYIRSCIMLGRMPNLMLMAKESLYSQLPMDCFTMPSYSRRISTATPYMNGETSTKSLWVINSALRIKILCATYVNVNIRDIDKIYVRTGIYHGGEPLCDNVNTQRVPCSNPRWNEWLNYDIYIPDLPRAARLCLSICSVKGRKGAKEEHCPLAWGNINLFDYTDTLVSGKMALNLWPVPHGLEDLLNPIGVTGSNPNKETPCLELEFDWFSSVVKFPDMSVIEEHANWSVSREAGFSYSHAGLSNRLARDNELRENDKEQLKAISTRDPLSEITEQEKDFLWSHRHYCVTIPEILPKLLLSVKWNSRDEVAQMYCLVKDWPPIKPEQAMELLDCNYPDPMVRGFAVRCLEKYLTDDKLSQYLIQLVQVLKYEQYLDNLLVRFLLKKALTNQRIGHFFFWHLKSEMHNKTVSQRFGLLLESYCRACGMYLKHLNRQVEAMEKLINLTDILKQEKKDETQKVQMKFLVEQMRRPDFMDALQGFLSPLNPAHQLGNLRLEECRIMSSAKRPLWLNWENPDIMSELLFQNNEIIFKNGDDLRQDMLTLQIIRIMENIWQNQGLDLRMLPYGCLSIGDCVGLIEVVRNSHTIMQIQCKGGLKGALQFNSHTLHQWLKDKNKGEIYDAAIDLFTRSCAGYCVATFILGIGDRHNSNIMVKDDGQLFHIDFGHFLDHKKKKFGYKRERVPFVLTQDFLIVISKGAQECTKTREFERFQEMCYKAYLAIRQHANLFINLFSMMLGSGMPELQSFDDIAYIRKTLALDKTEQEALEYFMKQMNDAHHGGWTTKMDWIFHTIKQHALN
Phosphatidylinositol 4,5-bisphosphate 3-kinase catalytic subunit gamma isoform, sequence (P48736 whole entry, canonical isoform): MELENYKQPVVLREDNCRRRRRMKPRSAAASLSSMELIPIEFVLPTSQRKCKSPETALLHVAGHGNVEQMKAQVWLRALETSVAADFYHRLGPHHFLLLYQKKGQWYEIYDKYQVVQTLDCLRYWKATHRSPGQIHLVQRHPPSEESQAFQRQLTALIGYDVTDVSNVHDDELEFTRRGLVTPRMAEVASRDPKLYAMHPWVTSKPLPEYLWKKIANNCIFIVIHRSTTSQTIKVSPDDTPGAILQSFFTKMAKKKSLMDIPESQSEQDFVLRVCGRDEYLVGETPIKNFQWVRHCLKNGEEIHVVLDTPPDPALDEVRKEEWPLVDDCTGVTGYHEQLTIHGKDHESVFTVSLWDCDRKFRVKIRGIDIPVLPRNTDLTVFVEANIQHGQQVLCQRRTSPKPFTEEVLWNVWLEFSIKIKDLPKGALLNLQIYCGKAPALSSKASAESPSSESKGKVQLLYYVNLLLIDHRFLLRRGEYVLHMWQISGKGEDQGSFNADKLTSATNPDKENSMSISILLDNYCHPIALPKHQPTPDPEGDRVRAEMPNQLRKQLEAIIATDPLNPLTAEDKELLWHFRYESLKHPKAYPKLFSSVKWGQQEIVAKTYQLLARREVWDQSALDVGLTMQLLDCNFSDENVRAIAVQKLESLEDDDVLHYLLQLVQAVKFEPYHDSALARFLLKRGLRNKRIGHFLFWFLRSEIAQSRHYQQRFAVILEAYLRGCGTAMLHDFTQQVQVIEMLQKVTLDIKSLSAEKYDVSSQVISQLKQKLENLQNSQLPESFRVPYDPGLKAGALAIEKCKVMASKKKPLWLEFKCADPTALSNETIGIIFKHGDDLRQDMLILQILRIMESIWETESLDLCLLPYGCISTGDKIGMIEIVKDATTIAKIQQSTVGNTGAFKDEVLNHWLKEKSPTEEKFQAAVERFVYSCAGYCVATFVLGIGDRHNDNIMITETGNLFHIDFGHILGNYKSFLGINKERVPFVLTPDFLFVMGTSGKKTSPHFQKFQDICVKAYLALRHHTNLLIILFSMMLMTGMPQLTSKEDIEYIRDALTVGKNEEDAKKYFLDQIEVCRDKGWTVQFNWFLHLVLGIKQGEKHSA
Glycogen synthase kinase-3 beta, sequence (P49841 whole entry): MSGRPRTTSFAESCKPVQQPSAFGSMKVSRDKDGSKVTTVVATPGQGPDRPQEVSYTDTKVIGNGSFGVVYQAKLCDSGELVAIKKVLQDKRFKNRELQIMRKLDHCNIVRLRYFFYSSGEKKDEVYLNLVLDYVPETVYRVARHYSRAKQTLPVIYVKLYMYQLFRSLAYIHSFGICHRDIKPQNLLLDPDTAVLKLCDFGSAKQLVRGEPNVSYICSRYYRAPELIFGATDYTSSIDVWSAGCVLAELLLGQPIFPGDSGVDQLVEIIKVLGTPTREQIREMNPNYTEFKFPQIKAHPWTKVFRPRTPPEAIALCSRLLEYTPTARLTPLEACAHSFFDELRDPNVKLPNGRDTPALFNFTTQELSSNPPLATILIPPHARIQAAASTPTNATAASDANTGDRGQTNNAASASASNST
Dual specificity protein kinase CLK4 (Homo sapiens), sequence (Q9HAZ1 whole entry, looked up, the tested form may be a part): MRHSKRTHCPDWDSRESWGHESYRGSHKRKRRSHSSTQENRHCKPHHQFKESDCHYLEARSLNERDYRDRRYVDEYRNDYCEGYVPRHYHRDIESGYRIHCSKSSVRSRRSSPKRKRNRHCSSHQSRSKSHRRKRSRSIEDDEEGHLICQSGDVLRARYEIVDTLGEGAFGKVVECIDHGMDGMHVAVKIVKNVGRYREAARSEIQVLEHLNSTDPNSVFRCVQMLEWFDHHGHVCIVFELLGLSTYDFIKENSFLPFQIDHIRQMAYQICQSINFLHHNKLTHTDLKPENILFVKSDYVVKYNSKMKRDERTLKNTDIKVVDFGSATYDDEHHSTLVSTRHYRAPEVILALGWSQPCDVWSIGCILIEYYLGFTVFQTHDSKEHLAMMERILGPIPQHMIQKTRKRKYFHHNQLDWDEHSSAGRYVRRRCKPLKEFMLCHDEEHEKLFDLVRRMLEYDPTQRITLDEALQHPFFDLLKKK
Dual specificity protein kinase CLK1 (Homo sapiens), sequence (P49759 whole entry, looked up): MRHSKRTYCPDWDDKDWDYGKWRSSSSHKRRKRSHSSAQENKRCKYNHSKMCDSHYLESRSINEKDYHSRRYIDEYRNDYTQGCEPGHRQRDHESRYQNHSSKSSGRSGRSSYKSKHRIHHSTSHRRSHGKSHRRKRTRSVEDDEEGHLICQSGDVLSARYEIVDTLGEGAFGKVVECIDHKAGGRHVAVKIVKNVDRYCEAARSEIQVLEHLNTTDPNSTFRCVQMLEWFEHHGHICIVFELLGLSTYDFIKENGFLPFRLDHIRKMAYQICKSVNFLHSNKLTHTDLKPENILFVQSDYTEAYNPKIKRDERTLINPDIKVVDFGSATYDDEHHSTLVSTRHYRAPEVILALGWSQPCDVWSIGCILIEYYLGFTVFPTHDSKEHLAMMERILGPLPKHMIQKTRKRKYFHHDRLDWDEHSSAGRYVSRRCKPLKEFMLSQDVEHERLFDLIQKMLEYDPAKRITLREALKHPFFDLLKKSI

| SMILES | IC50 [1] | IC50 [3] | IC50 [4] | IC50 [6] | hepatocyte CLint at 1.5 h [7] | hepatocyte CLint at 1.5 h [9] | logD [10] | IC50 [12] | hepatocyte CLint [15] | Cmax [18] | AUC(0-t) at 24 h [21] | hepatocyte CLint [22] | solubility thermodynamic at 24 h [23] | Vd [24] | clearance [32] | Time [34] | hepatocyte CLint [36] | bioavailability [38] | hepatocyte CLint [40] | also measured |
| --- | --- | --- | --- | --- | --- | --- | --- | --- | --- | --- | --- | --- | --- | --- | --- | --- | --- | --- | --- | --- |
| C[C@@H](Nc1c(C(N)=O)cnc2ccc(-c3cccnc3)cc12)c1ccc(Cl)cc1 | 181 nM | 8 nM | 5 nM | 45 nM | 11 µL/min/1e6 cells | 70 µL/min/1e6 cells | > 4.3 | 21 nM |  |  |  |  |  |  |  |  |  |  |  | IC50 [2]: 1900 nM; Ratio IC50 [5]: > 10; IC50 [8]: 109 nM; IC50 [11]: 2 nM |
| COCc1ccc(-c2cc3c(N[C@@H](C)c4ccn(C)n4)c(C(N)=O)cnc3cc2F)cn1 | 1480 nM | 445 nM | 370 nM | 7100 nM | < 1.5 µL/min/1e6 cells | 5.3 µL/min/1e6 cells | 2.7 | 12800 nM | 28 µL/min/1e6 cells | 17 µM | 33 µM·h | 2 µL/min/1e6 cells | 69 µM (≈ 30 µg/mL) | 1 L/kg | 13 mL/min/kg | 10 h | 5.3 µL/min/1e6 cells | 29% | < 1.5 µL/min/1e6 cells | IC50 [13]: 18800 nM; fraction unbound [14]: 0.12; clearance [16]: 13 mL/min/kg; bioavailability [17]: 71%; Papp A→B [19]: 14 ×10⁻⁶ cm/s; IC50 [20]: 79000 nM; IC50 [25]: > 30000 nM; IC50 [26]: > 17500 nM; inhibition [27]: 55%; inhibition [28]: 56%; Vd [29]: 1.4 L/kg; TGI [30]: Active; fraction unbound [31]: 0.18; IC50 [33]: > 100000 nM; fraction unbound [35]: 0.17; inhibition [37]: 57%; fraction unbound [39]: 0.18 |
| COCc1ccc(-c2ccc3ncc(C(N)=O)c(N[C@@H](C)C4CCOCC4)c3c2)cn1 |  |  |  |  | < 2.6 µL/min/1e6 cells | < 5.3 µL/min/1e6 cells | 2.5 |  | 18 µL/min/1e6 cells | 6 µM | 40 µM·h | 11 µL/min/1e6 cells | 590 µM (≈ 248 µg/mL) | 1.1 L/kg | 18 mL/min/kg | 10 h | < 5.3 µL/min/1e6 cells | 46% | < 2.6 µL/min/1e6 cells | clearance [41]: 50 mL/min/kg; bioavailability [42]: 31%; Vd [43]: 2.6 L/kg |

From ChEMBL document CHEMBL4477207, “Discovery of Novel 3-Quinoline Carboxamides as Potent, Selective, and Orally Bioavailable Inhibitors of Ataxia Telangiectasia Mutated (ATM) Kinase” (J Med Chem, 2016)
